Measurements published in ChEMBL document CHEMBL2157880, “Synthesis, antimycobacterial and antibacterial activity of ciprofloxacin derivatives containing a N-substituted benzyl moiety” (2012).
In brackets after ≈: the same amount, converted by molar mass.

Legend:
Assay type in all cases: functional
[1] = system: Staphylococcus epidermidis; assay: Antibacterial activity against methicillin-resistant Staphylococcus epidermidis 10-10 after 18 to 24 hrs by NCCLS method
Method in brief: (§1)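 Incubated at 35 °C for 18–24 h under NCCLS (M100-S11) standards. MIC was read as the lowest concentration giving complete inhibition of visible bacterial growth.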

Klebsiella pneumoniae [2] = assay: Antibacterial activity against extended spectrum beta-lactamases producing Klebsiella pneumoniae 10-2 after 18 to 24 hrs by NCCLS method
Method in brief: (§2)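 Standard NCCLS (M100-S11) MIC testing against Gram-positive and Gram-negative strains. Plates were incubated at 35 °C for 18–24 h. The MIC was read as the lowest concentration giving complete inhibition of visible bacterial growth.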

Staphylococcus aureus [3] = assay: Antibacterial activity against methicillin-resistant Staphylococcus aureus 10-15 after 18 to 24 hrs by NCCLS method; method in brief: as §1
Escherichia coli [4] = assay: Antibacterial activity against Escherichia coli 10-2 after 18 to 24 hrs by NCCLS method; method in brief: as §2
Staphylococcus aureus [5] = assay: Antibacterial activity against methicillin-sensitive Staphylococcus aureus 10-14 after 18 to 24 hrs by NCCLS method; method in brief: as §2
Staphylococcus aureus [6] = assay: Antibacterial activity against methicillin-sensitive Staphylococcus aureus 10-13 after 18 to 24 hrs by NCCLS method; method in brief: as §2
Escherichia coli [7] = assay: Antibacterial activity against Escherichia coli 10-3 after 18 to 24 hrs by NCCLS method; method in brief: as §2
[8] = system: Staphylococcus epidermidis; assay: Antibacterial activity against methicillin-sensitive Staphylococcus epidermidis 10-11 after 18 to 24 hrs by NCCLS method; method in brief: as §2
Pseudomonas aeruginosa [9] = assay: Antibacterial activity against Pseudomonas aeruginosa 10-12 after 18 to 24 hrs by NCCLS method; method in brief: as §2
Staphylococcus aureus [10] = assay: Antibacterial activity against methicillin-resistant Staphylococcus aureus 10-13 after 18 to 24 hrs by NCCLS method; method in brief: as §1
Enterococcus faecium [11] = assay: Antibacterial activity against Enterococcus faecium 10-6 after 18 to 24 hrs by NCCLS method; method in brief: as §2
Escherichia coli [12] = assay: Antibacterial activity against extended spectrum beta-lactamases producing Escherichia coli 10-4 after 18 to 24 hrs by NCCLS method; method in brief: as §2
Pseudomonas aeruginosa [13] = assay: Antibacterial activity against Pseudomonas aeruginosa 10-9 after 18 to 24 hrs by NCCLS method; method in brief: as §2
Streptococcus pneumoniae [14] = assay: Antibacterial activity against Streptococcus pneumoniae 10-6 after 18 to 24 hrs by NCCLS method; method in brief: as §2
Staphylococcus aureus [15] = assay: Antibacterial activity against methicillin-resistant Staphylococcus aureus 10-11 after 18 to 24 hrs by NCCLS method; method in brief: as §1
Streptococcus pneumoniae [16] = assay: Antibacterial activity against Streptococcus pneumoniae 10-1 after 18 to 24 hrs by NCCLS method; method in brief: as §2
Escherichia coli [17] = assay: Antibacterial activity against extended spectrum beta-lactamases producing Escherichia coli 10-2 after 18 to 24 hrs by NCCLS method; method in brief: as §2
Escherichia coli [18] = assay: Antibacterial activity against extended spectrum beta-lactamases producing Escherichia coli 10-3 after 18 to 24 hrs by NCCLS method; method in brief: as §2
Klebsiella pneumoniae [19] = assay: Antibacterial activity against Klebsiella pneumoniae 10-4 after 18 to 24 hrs by NCCLS method; method in brief: as §2
[20] = system: Staphylococcus epidermidis; assay: Antibacterial activity against methicillin-resistant Staphylococcus epidermidis 10-13 after 18 to 24 hrs by NCCLS method; method in brief: as §1
Staphylococcus aureus [21] = assay: Antibacterial activity against Staphylococcus aureus ATCC 2592 after 18 to 24 hrs by NCCLS method; method in brief: as §2
Pseudomonas aeruginosa [22] = assay: Antibacterial activity against Pseudomonas aeruginosa 10-5 after 18 to 24 hrs by NCCLS method; method in brief: as §2
Klebsiella pneumoniae [23] = assay: Antibacterial activity against extended spectrum beta-lactamases producing Klebsiella pneumoniae 10-3 after 18 to 24 hrs by NCCLS method; method in brief: as §2
Pseudomonas aeruginosa [24] = assay: Antibacterial activity against Pseudomonas aeruginosa 10-18 after 18 to 24 hrs by NCCLS method; method in brief: as §2
Staphylococcus aureus [25] = assay: Antibacterial activity against methicillin-sensitive Staphylococcus aureus 10-11 after 18 to 24 hrs by NCCLS method; method in brief: as §2
Escherichia coli [26] = assay: Antibacterial activity against Escherichia coli ATCC 25922 after 18 to 24 hrs by NCCLS method; method in brief: as §2
[27] = system: Staphylococcus epidermidis; assay: Antibacterial activity against methicillin-sensitive Staphylococcus epidermidis 10-15 after 18 to 24 hrs by NCCLS method; method in brief: as §1
Klebsiella pneumoniae [28] = assay: Antibacterial activity against extended spectrum beta-lactamases producing Klebsiella pneumoniae 10-1 after 18 to 24 hrs by NCCLS method; method in brief: as §2
Pseudomonas aeruginosa [29] = assay: Antibacterial activity against Pseudomonas aeruginosa 10-15 after 18 to 24 hrs by NCCLS method; method in brief: as §2
Enterococcus faecalis [30] = assay: Antibacterial activity against Enterococcus faecalis 10-7 after 18 to 24 hrs by NCCLS method; method in brief: as §2
Klebsiella pneumoniae [31] = assay: Antibacterial activity against Klebsiella pneumoniae 10-3 after 18 to 24 hrs by NCCLS method; method in brief: as §2
Enterococcus faecium [32] = assay: Antibacterial activity against Enterococcus faecium 10-9 after 18 to 24 hrs by NCCLS method; method in brief: as §2
Klebsiella pneumoniae [33] = assay: Antibacterial activity against Klebsiella pneumoniae 10-2 after 18 to 24 hrs by NCCLS method; method in brief: as §2
Enterococcus faecalis [34] = assay: Antibacterial activity against Enterococcus faecalis 10-5 after 18 to 24 hrs by NCCLS method; method in brief: as §2
[35] = system: Mycobacterium tuberculosis; assay: Antimycobacterial activity against Mycobacterium tuberculosis H37Rv ATCC 27294 by microplate alamar blue assay
Method in brief: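 Microplate Alamar Blue fluorescence assay on strain H37Rv ATCC 27294. MIC was the lowest concentration cutting fluorescence by ≥90% against the mean of replicate bacterium-only controls.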

Enterococcus faecalis [36] = assay: Antibacterial activity against Enterococcus faecalis 10-6 after 18 to 24 hrs by NCCLS method; method in brief: as §2
Pseudomonas aeruginosa [37] = assay: Antibacterial activity against Pseudomonas aeruginosa 10-20 after 18 to 24 hrs by NCCLS method; method in brief: as §2
Escherichia coli [38] = assay: Antibacterial activity against Escherichia coli 10-1 after 18 to 24 hrs by NCCLS method; method in brief: as §2

SMILES | MIC [1] [µg/mL] | MIC (Klebsiella pneumoniae [2]) [µg/mL] | MIC (Staphylococcus aureus [3]) [µg/mL] | MIC (Escherichia coli [4]) [µg/mL] | MIC (Staphylococcus aureus [5]) [µg/mL] | MIC (Staphylococcus aureus [6]) [µg/mL] | MIC (Escherichia coli [7]) [µg/mL] | MIC [8] [µg/mL] | MIC (Pseudomonas aeruginosa [9]) [µg/mL] | MIC (Staphylococcus aureus [10]) [µg/mL] | MIC (Enterococcus faecium [11]) [µg/mL] | MIC (Escherichia coli [12]) [µg/mL] | MIC (Pseudomonas aeruginosa [13]) [µg/mL] | MIC (Streptococcus pneumoniae [14]) [µg/mL] | MIC (Staphylococcus aureus [15]) [µg/mL] | MIC (Streptococcus pneumoniae [16]) [µg/mL] | MIC (Escherichia coli [17]) [µg/mL] | MIC (Escherichia coli [18]) [µg/mL] | MIC (Klebsiella pneumoniae [19]) [µg/mL] | MIC [20] [µg/mL] | further results
COc1cccc(CN2CCN(c3cc4c(cc3F)c(=O)c(C(=O)O)cn4C3CC3)CC2)c1OC | 8 (≈ 16.6 µM) | > 128 | 16 (≈ 33.2 µM) | 32 (≈ 66.5 µM) | 0.125 (≈ 0.26 µM) | 0.03 (≈ 0.0623 µM) | > 128 | 0.25 (≈ 0.519 µM) | 32 (≈ 66.5 µM) | 32 (≈ 66.5 µM) | 4 (≈ 8.31 µM) | 128 (≈ 266 µM) | 64 (≈ 133 µM) | 32 (≈ 66.5 µM) | 16 (≈ 33.2 µM) | 2 (≈ 4.15 µM) | > 128 | > 128 | > 128 | 32 (≈ 66.5 µM) | MIC (Staphylococcus aureus [21]): 0.06 µg/mL (≈ 0.125 µM); MIC (Pseudomonas aeruginosa [22]): 32 µg/mL (≈ 66.5 µM); MIC (Klebsiella pneumoniae [23]): > 128 µg/mL; MIC (Pseudomonas aeruginosa [24]): 64 µg/mL (≈ 133 µM); MIC (Staphylococcus aureus [25]): 0.03 µg/mL (≈ 0.0623 µM); MIC (Escherichia coli [26]): 0.5 µg/mL (≈ 1.04 µM); MIC [27]: 8 µg/mL (≈ 16.6 µM); MIC (Klebsiella pneumoniae [28]): > 128 µg/mL; MIC (Pseudomonas aeruginosa [29]): 32 µg/mL (≈ 66.5 µM); MIC (Enterococcus faecalis [30]): 32 µg/mL (≈ 66.5 µM); MIC (Klebsiella pneumoniae [31]): 16 µg/mL (≈ 33.2 µM); MIC (Enterococcus faecium [32]): 32 µg/mL (≈ 66.5 µM); MIC (Klebsiella pneumoniae [33]): > 128 µg/mL; MIC (Enterococcus faecalis [34]): 8 µg/mL (≈ 16.6 µM); MIC [35]: 2 µg/mL (≈ 4.15 µM); MIC (Enterococcus faecalis [36]): > 128 µg/mL; MIC (Pseudomonas aeruginosa [37]): 128 µg/mL (≈ 266 µM); MIC (Escherichia coli [38]): > 128 µg/mL
COc1ccc(CN2CCN(c3cc4c(cc3F)c(=O)c(C(=O)O)cn4C3CC3)CC2)cc1OC | 8 (≈ 16.6 µM) | > 128 | 16 (≈ 33.2 µM) | 16 (≈ 33.2 µM) | 0.25 (≈ 0.519 µM) | 0.125 (≈ 0.26 µM) | 64 (≈ 133 µM) | 4 (≈ 8.31 µM) | 32 (≈ 66.5 µM) | 64 (≈ 133 µM) | 4 (≈ 8.31 µM) | 64 (≈ 133 µM) | 64 (≈ 133 µM) | 32 (≈ 66.5 µM) | 32 (≈ 66.5 µM) | 2 (≈ 4.15 µM) | > 128 | > 128 | > 128 | 32 (≈ 66.5 µM) | MIC (Staphylococcus aureus [21]): 0.125 µg/mL (≈ 0.26 µM); MIC (Pseudomonas aeruginosa [22]): 32 µg/mL (≈ 66.5 µM); MIC (Klebsiella pneumoniae [23]): > 128 µg/mL; MIC (Pseudomonas aeruginosa [24]): 64 µg/mL (≈ 133 µM); MIC (Staphylococcus aureus [25]): 0.125 µg/mL (≈ 0.26 µM); MIC (Escherichia coli [26]): 0.5 µg/mL (≈ 1.04 µM); MIC [27]: 8 µg/mL (≈ 16.6 µM); MIC (Klebsiella pneumoniae [28]): > 128 µg/mL; MIC (Pseudomonas aeruginosa [29]): 32 µg/mL (≈ 66.5 µM); MIC (Enterococcus faecalis [30]): 64 µg/mL (≈ 133 µM); MIC (Klebsiella pneumoniae [31]): 16 µg/mL (≈ 33.2 µM); MIC (Enterococcus faecium [32]): 64 µg/mL (≈ 133 µM); MIC (Klebsiella pneumoniae [33]): > 128 µg/mL; MIC (Enterococcus faecalis [34]): 8 µg/mL (≈ 16.6 µM); MIC [35]: 16 µg/mL (≈ 33.2 µM); MIC (Enterococcus faecalis [36]): > 128 µg/mL; MIC (Pseudomonas aeruginosa [37]): 128 µg/mL (≈ 266 µM); MIC (Escherichia coli [38]): > 128 µg/mL
